Results taken from article PMC10824694 (Blood Advances, 2023).

What was measured:
OVCAR-8 = experiment: cells; type: cell-based; settings: Homo sapiens, OVCAR-8, 72 h
UACC-62 = experiment: cells; type: cell-based; settings: Homo sapiens, UACC-62, 72 h
UACC-257 = experiment: cells; type: cell-based; settings: Homo sapiens, UACC-257, 72 h
HOP-92 = experiment: cells; type: cell-based; settings: Homo sapiens, HOP-92, 72 h
Rael = experiment: cells; type: cell-based; settings: Homo sapiens, 72 h
K-562 = experiment: cells; type: cell-based; settings: Homo sapiens, K562, 72 h
SF-268 = experiment: cells; type: cell-based; settings: Homo sapiens, SF-268, 72 h
JB6 = experiment: cells; type: cell-based; settings: Homo sapiens, JB6, 72 h
A549/ATCC = experiment: cells; type: cell-based; settings: Homo sapiens, A549, 72 h
BxPC3 = experiment: cells; type: cell-based; settings: Homo sapiens, BXPC-3, 72 h
M14 = experiment: cells; type: cell-based; settings: Homo sapiens, M14, 72 h
MALME-3M = experiment: cells; type: cell-based; settings: Homo sapiens, 72 h
DHL6 = experiment: cells; type: cell-based; settings: Homo sapiens, 72 h
ACHN = experiment: cells; type: cell-based; settings: Homo sapiens, 72 h
PC-3 = experiment: cells; type: cell-based; settings: Homo sapiens, PC-3, 72 h
[1] = Mouse pharmacokinetics study; type: in vivo
In short: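 Plasma concentration–time profiles were obtained after each route. Absolute oral bioavailability was calculated from the IV and oral data.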

EKVX = experiment: cells; type: cell-based; settings: Homo sapiens, 72 h
HT29 = experiment: cells; type: cell-based; settings: Homo sapiens, HT-29, 72 h
OVCAR-5 = experiment: cells; type: cell-based; settings: Homo sapiens, OVCAR-5, 72 h
RPMI-8226 = experiment: cells; type: cell-based; settings: Homo sapiens, RPMI-8226, 72 h
CAMKIIγ [2] = target: T1, CAMKIIγ (Homo sapiens, UniProt Q13555); experiment: Cellular thermal shift assay; type: cell-based; settings: H9 cells, 5 μM, 1 hour; vs DMSO
Target sequence in this assay (Q13555 whole entry): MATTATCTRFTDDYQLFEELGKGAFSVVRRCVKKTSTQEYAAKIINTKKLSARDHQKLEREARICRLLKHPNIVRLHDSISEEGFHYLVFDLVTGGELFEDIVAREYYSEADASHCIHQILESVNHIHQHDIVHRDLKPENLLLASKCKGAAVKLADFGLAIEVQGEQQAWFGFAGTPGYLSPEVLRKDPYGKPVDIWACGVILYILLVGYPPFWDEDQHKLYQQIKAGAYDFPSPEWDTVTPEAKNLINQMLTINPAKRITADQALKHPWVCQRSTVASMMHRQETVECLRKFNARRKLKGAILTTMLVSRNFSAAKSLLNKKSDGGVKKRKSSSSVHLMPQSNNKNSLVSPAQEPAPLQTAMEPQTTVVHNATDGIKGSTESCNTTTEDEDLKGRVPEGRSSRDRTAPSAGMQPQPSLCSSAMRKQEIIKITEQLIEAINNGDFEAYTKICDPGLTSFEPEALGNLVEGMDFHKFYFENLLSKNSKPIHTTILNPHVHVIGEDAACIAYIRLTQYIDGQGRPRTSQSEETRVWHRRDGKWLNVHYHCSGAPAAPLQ

MOLT-4 = experiment: cells; type: cell-based; settings: Homo sapiens, MOLT-4, 72 h
SW-620 = experiment: cells; type: cell-based; settings: Homo sapiens, SW-620, 72 h
RXF 393 = experiment: cells; type: cell-based; settings: Homo sapiens, RXF 393, 72 h
SK-MEL-5 = experiment: cells; type: cell-based; settings: Homo sapiens, SK-MEL-5, 72 h
U251 = experiment: cells; type: cell-based; settings: Homo sapiens, U-251, 72 h
SK-MEL-2 = experiment: cells; type: cell-based; settings: Homo sapiens, SK-MEL-2, 72 h
SK-OV-3 = experiment: cells; type: cell-based; settings: Homo sapiens, SK-OV-3, 72 h
SF-539 = experiment: cells; type: cell-based; settings: Homo sapiens, SF-539, 72 h
SNB-75 = experiment: cells; type: cell-based; settings: Homo sapiens, SNB-75, 72 h
NCI/ADR-RES = experiment: cells; type: cell-based; settings: Homo sapiens, 72 h
SK-MEL-28 = experiment: cells; type: cell-based; settings: Homo sapiens, SK-MEL-28, 72 h
NCI-H226 = experiment: cells; type: cell-based; settings: Homo sapiens, NCI-H226, 72 h
NCI-H522 = experiment: cells; type: cell-based; settings: Homo sapiens, NCI-H522, 72 h
OVCAR-4 = experiment: cells; type: cell-based; settings: Homo sapiens, OVCAR-4, 72 h
CAKI-1 = experiment: cells; type: cell-based; settings: Homo sapiens, CAKI-1, 72 h
KM12 = experiment: cells; type: cell-based; settings: Homo sapiens, KM12, 72 h
MDA-MB-231/ATCC = experiment: cells; type: cell-based; settings: Homo sapiens, MDA-MB-231, 72 h
MDA-MB-435 = experiment: cells; type: cell-based; settings: Homo sapiens, MDA-MB-435, 72 h
OVCAR-3 = experiment: cells; type: cell-based; settings: Homo sapiens, OVCAR-3, 72 h
MCF7 = experiment: cells; type: cell-based; settings: Homo sapiens, MCF7, 72 h
UO-31 = experiment: cells; type: cell-based; settings: Homo sapiens, UO-31, 72 h
NCI-H460 = experiment: cells; type: cell-based; settings: Homo sapiens, NCI-H460, 72 h
SR = experiment: cells; type: cell-based; settings: Homo sapiens, 72 h
T-47D = experiment: cells; type: cell-based; settings: Homo sapiens, T47D, 72 h
CaPan2 = experiment: cells; type: cell-based; settings: Homo sapiens, Capan-2, 72 h
MDA-MB-468 = experiment: cells; type: cell-based; settings: Homo sapiens, MDA-MB-468, 72 h
NCI-H23 = experiment: cells; type: cell-based; settings: Homo sapiens, NCI-H23, 72 h
CCRF-CEM = experiment: cells; type: cell-based; settings: Homo sapiens, 72 h
371-kinase panel = experiment: Kinome screening, HotSpot assay platform; type: biochemical; settings: 10 μM, panel of 371 kinases
In short: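 The HotSpot platform was run against a 371-kinase panel with test compounds at 1 µM and 10 µM. A hit was a kinase whose activity was inhibited by ≥50%.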

SN12C = experiment: cells; type: cell-based; settings: Homo sapiens, 72 h
A498 = experiment: cells; type: cell-based; settings: Homo sapiens, A498, 72 h
BT-549 = experiment: cells; type: cell-based; settings: Homo sapiens, BT-549, 72 h
NCI-H322M = experiment: cells; type: cell-based; settings: Homo sapiens, 72 h
FG = experiment: cells; type: cell-based; settings: Homo sapiens, 72 h
HCT-116 = experiment: cells; type: cell-based; settings: Homo sapiens, HCT-116, 72 h
SF-295 = experiment: cells; type: cell-based; settings: Homo sapiens, SF-295, 72 h
HCC-2998 = experiment: cells; type: cell-based; settings: Homo sapiens, HCC 2998, 72 h
Namalwa = experiment: cells; type: cell-based; settings: Homo sapiens, 72 h
H9 = experiment: cells; type: cell-based; settings: Homo sapiens, H9, 72 h
DU-145 = experiment: cells; type: cell-based; settings: Homo sapiens, DU-145, 72 h
Panc1 = experiment: cells; type: cell-based; settings: Homo sapiens, PANC-1, 72 h
LOX IMVI = experiment: cells; type: cell-based; settings: Homo sapiens, 72 h
TK-10 = experiment: cells; type: cell-based; settings: Homo sapiens, TK-10, 72 h
786-0 = experiment: cells; type: cell-based; settings: Homo sapiens, 786-0, 72 h
HS 578T = experiment: cells; type: cell-based; settings: Homo sapiens, 72 h
COLO 205 = experiment: cells; type: cell-based; settings: Homo sapiens, COLO 205, 72 h
[3] = tested on: H9-derived xenografted tumors; experiment: H9 xenograft T-cell lymphoma model in NSG mice; type: in vivo, mouse; settings: oral gavage daily 14 days, BBM 50 mg/kg, PA4 5-15 mg/kg per day
In short: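 Female 8-week-old NSG mice received 5×10^6 H9 cells in PBS subcutaneously in the right flank. At a tumour volume of ~30 mm³ (day 16), mice were randomised into 5 groups (n = 5 each): PBS 100 μL, or test compound in PBS, given daily by oral gavage for 14 days. Body weight and tumours were measured 3 times weekly. Mice were euthanised on day 30.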

CAMKIIγ [4] = target: T1, CAMKIIγ; experiment: nano-DSF assay with purified CAMKIIγ protein; type: binding; settings: in words
Target sequence in this assay (Q13555 14-272 limits assumed): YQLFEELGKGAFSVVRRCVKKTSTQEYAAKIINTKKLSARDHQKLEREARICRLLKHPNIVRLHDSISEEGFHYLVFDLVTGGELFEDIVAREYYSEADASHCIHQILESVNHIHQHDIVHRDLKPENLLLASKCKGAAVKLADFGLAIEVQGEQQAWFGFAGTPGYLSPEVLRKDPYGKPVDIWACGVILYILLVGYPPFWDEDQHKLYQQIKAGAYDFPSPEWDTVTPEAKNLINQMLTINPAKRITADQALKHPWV

HL-60(TB) = experiment: cells; type: cell-based; settings: Homo sapiens, HL-60, 72 h
SNB-19 = experiment: cells; type: cell-based; settings: Homo sapiens, SNB-19, 72 h
HOP-62 = experiment: cells; type: cell-based; settings: Homo sapiens, HOP-62, 72 h
Mutu = experiment: cells; type: cell-based; settings: Homo sapiens, 72 h
HCT-15 = experiment: cells; type: cell-based; settings: Homo sapiens, HCT-15, 72 h

SMILES: COc1cc2c3cc1Oc1c(OC)c(OC)cc4c1[C@@H](Cc1ccc(O)c(c1)Oc1ccc(cc1)C[C@@H]3N(C)CC2)N(C)CC4 [BBM, berbamine]
- IC50 (OVCAR-8): 14.6 µM
- IC50 (UACC-62): 19.2 µM
- IC50 (UACC-257): 6.5 µM
- IC50 (HOP-92): 12.7 µM
- IC50 (Rael): 5.87 µM
- IC50 (K-562): 5.11 µM
- IC50 (SF-268): 13.8 µM
- IC50 (JB6): 2.12 µM
- IC50 (A549/ATCC): 18.7 µM
- IC50 (BxPC3): 31.9 µM
- IC50 (M14): 13.1 µM
- IC50 (MALME-3M): 9.82 µM
- IC50 (DHL6): 15.9 µM
- IC50 (ACHN): 20.8 µM
- IC50 (PC-3): 7.94 µM
- time detected in blood after oral administration ([1]; male Institute of Cancer Research mice): 5 min
- area under the curve ([1]; male Institute of Cancer Research mice, plasma): 8478 ± 1150
- bioavailability ([1]; male, ICR (Institute of Cancer Research), mouse, plasma, po): 44.8%
- IC50 (EKVX): 6.38 µM
- IC50 (HT29): 6.56 µM
- IC50 (OVCAR-5): 9.88 µM
- IC50 (RPMI-8226): 7.83 µM
- CAMKIIγ degradation temperature (CETSA) (CAMKIIγ [2]): did not shift the degradation temperature
- IC50 (MOLT-4): 10.7 µM
- IC50 (SW-620): 12.4 µM
- IC50 (RXF 393): 16.9 µM
- IC50 (SK-MEL-5): 9.9 µM
- IC50 (U251): 10.7 µM
- IC50 (SK-MEL-2): 16 µM
- IC50 (SK-OV-3): 13.4 µM
- IC50 (SF-539): 5.25 µM
- IC50 (SNB-75): 17.6 µM
- IC50 (NCI/ADR-RES): 24.8 µM
- IC50 (SK-MEL-28): 15.4 µM
- IC50 (NCI-H226): 34.6 µM
- IC50 (NCI-H522): 21.3 µM
- IC50 (OVCAR-4): 15.1 µM
- IC50 (CAKI-1): 14.2 µM
- IC50 (KM12): 17.3 µM
- IC50 (MDA-MB-231/ATCC): 14.2 µM
- IC50 (MDA-MB-435): 13.5 µM
- IC50 (OVCAR-3): 12.3 µM
- IC50 (MCF7): 9.93 µM
- IC50 (UO-31): 9.61 µM
- IC50 (NCI-H460): 20.5 µM
- IC50 (SR): 5.14 µM
- IC50 (T-47D): 15.7 µM
- IC50 (CaPan2): 59.1 µM
- IC50 (MDA-MB-468): 10.4 µM
- IC50 (NCI-H23): 14.9 µM
- IC50 (CCRF-CEM): 11.4 µM
- number of kinases whose activity was reduced by >50% (371-kinase panel): none
- IC50 (SN12C): 41.8 µM
- IC50 (A498): 6.97 µM
- IC50 (BT-549): 8.64 µM
- IC50 (NCI-H322M): 20 µM
- IC50 (FG): 32.6 µM
- IC50 (HCT-116): 10.2 µM
- IC50 (SF-295): 13.3 µM
- IC50 (HCC-2998): 5.61 µM
- IC50 (Namalwa): 20.7 µM
- IC50 (H9): 4.67 µM
- IC50 (DU-145): 27.7 µM
- IC50 (Panc1): 24.8 µM
- IC50 (LOX IMVI): 23 µM
- IC50 (TK-10): 35.8 µM
- IC50 (786-0): 8.48 µM
- IC50 (HS 578T): 12.4 µM
- IC50 (COLO 205): 16 µM
- body weight [3]: did not reduce body weight
- change of melting temperature of CAMKIIγ protein (CAMKIIγ [4]): did not significantly change the melting temperature
- IC50 (HL-60(TB)): 5.98 µM
- IC50 (SNB-19): 16.2 µM
- IC50 (HOP-62): 23.8 µM
- IC50 (Mutu): 4.64 µM
- IC50 (HCT-15): 11 µM
